# ChEMBL document CHEMBL3734675, “Synthesis, antimycobacterial and antibacterial activity of fluoroquinolone derivatives containing an 3-alkoxyimino-4-(cyclopropylanimo)methylpyrrolidine moiety” (2015)
# Key:
# Assay type in all cases: functional
# [1] = system: Mycobacterium tuberculosis; test: Antimycobacterial activity against Mycobacterium tuberculosis H37Rv ATCC 27294 incubated for 7 days by microplate Alamar Blue assay; settings: H37Rv ATCC 27294, 168 h
# Method in brief: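 Fluorescence read-out. MIC is the lowest concentration that reduces fluorescence by at least 90% relative to the mean of replicate bacterium-only controls. Isoniazid and rifampicin were included as reference drugs.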
# Escherichia coli [2] = test: Antibacterial activity against Escherichia coli ATCC 25922 after 18 to 24 hrs by two-fold serial dilution method
# Method in brief: (§1)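 Twofold serial dilution in agar media against Gram-positive and Gram-negative strains. Plates incubated at 35 °C for 18–24 h. MIC read as the lowest compound concentration giving complete inhibition of bacterial growth.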
# Escherichia coli [3] = test: Antibacterial activity against extended-spectrum beta-lactamase producing Escherichia coli 14-1 after 18 to 24 hrs by two-fold serial dilution method; method in brief: as §1
# Escherichia coli [4] = test: Antibacterial activity against extended-spectrum beta-lactamase producing Escherichia coli 14-2 after 18 to 24 hrs by two-fold serial dilution method; method in brief: as §1
# Escherichia coli [5] = test: Antibacterial activity against Escherichia coli 14-1 after 18 to 24 hrs by two-fold serial dilution method; method in brief: as §1
# Escherichia coli [6] = test: Antibacterial activity against Escherichia coli 14-2 after 18 to 24 hrs by two-fold serial dilution method; method in brief: as §1
# Klebsiella pneumoniae [7] = test: Antibacterial activity against extended-spectrum beta-lactamase producing Klebsiella pneumoniae 14-17 after 18 to 24 hrs by two-fold serial dilution method; method in brief: as §1
# Klebsiella pneumoniae [8] = test: Antibacterial activity against extended-spectrum beta-lactamase producing Klebsiella pneumoniae 14-18 after 18 to 24 hrs by two-fold serial dilution method; method in brief: as §1
# Klebsiella pneumoniae [9] = test: Antibacterial activity against extended-spectrum beta-lactamase producing Klebsiella pneumoniae 14-19 after 18 to 24 hrs by two-fold serial dilution method; method in brief: as §1
# Klebsiella pneumoniae [10] = test: Antibacterial activity against Klebsiella pneumoniae 14-1 after 18 to 24 hrs by two-fold serial dilution method; method in brief: as §1
# Klebsiella pneumoniae [11] = test: Antibacterial activity against Klebsiella pneumoniae 14-2 after 18 to 24 hrs by two-fold serial dilution method; method in brief: as §1
# Klebsiella pneumoniae [12] = test: Antibacterial activity against Klebsiella pneumoniae 14-3 after 18 to 24 hrs by two-fold serial dilution method; method in brief: as §1
# Klebsiella pneumoniae [13] = test: Antibacterial activity against Klebsiella pneumoniae 14-4 after 18 to 24 hrs by two-fold serial dilution method; method in brief: as §1
# Pseudomonas aeruginosa [14] = test: Antibacterial activity against Pseudomonas aeruginosa ATCC 27853 after 18 to 24 hrs by two-fold serial dilution method; method in brief: as §1
# Pseudomonas aeruginosa [15] = test: Antibacterial activity against Pseudomonas aeruginosa 14-9 after 18 to 24 hrs by two-fold serial dilution method; method in brief: as §1
# Pseudomonas aeruginosa [16] = test: Antibacterial activity against Pseudomonas aeruginosa 14-14 after 18 to 24 hrs by two-fold serial dilution method; method in brief: as §1
# Pseudomonas aeruginosa [17] = test: Antibacterial activity against Pseudomonas aeruginosa 14-15 after 18 to 24 hrs by two-fold serial dilution method; method in brief: as §1
# Pseudomonas aeruginosa [18] = test: Antibacterial activity against Pseudomonas aeruginosa 14-16 after 18 to 24 hrs by two-fold serial dilution method; method in brief: as §1
# Staphylococcus aureus [19] = test: Antibacterial activity against Staphylococcus aureus CMCC 26003 after 18 to 24 hrs by two-fold serial dilution method; method in brief: as §1
# Staphylococcus aureus [20] = test: Antibacterial activity against methicillin-sensitive Staphylococcus aureus 14-1 after 18 to 24 hrs by two-fold serial dilution method; method in brief: as §1
# Staphylococcus aureus [21] = test: Antibacterial activity against methicillin-sensitive Staphylococcus aureus 14-3 after 18 to 24 hrs by two-fold serial dilution method; method in brief: as §1
# Staphylococcus aureus [22] = test: Antibacterial activity against methicillin-sensitive Staphylococcus aureus 14-4 after 18 to 24 hrs by two-fold serial dilution method; method in brief: as §1
# Staphylococcus aureus [23] = test: Antibacterial activity against methicillin-resistant Staphylococcus aureus 14-4 after 18 to 24 hrs by two-fold serial dilution method
# Method in brief: (§2)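 Agar media, standard twofold serial dilution. MIC is the lowest concentration giving complete inhibition of bacterial growth after incubation at 35 °C for 18–24 h. Ciprofloxacin and levofloxacin were run as comparators.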
# Staphylococcus aureus [24] = test: Antibacterial activity against methicillin-resistant Staphylococcus aureus 14-5 after 18 to 24 hrs by two-fold serial dilution method; method in brief: as §2
# [25] = system: Staphylococcus epidermidis; test: Antibacterial activity against methicillin-sensitive Staphylococcus epidermidis 14-2 after 18 to 24 hrs by two-fold serial dilution method; method in brief: as §1
# [26] = system: Staphylococcus epidermidis; test: Antibacterial activity against methicillin-resistant Staphylococcus epidermidis 14-21 after 18 to 24 hrs by two-fold serial dilution method; method in brief: as §2
# [27] = system: Staphylococcus epidermidis; test: Antibacterial activity against methicillin-resistant Staphylococcus epidermidis 14-22 after 18 to 24 hrs by two-fold serial dilution method; method in brief: as §2
# [28] = system: Staphylococcus epidermidis; test: Antibacterial activity against methicillin-resistant Staphylococcus epidermidis 14-37 after 18 to 24 hrs by two-fold serial dilution method; method in brief: as §2
# [29] = system: Staphylococcus epidermidis; test: Antibacterial activity against methicillin-resistant Staphylococcus epidermidis 14-39 after 18 to 24 hrs by two-fold serial dilution method; method in brief: as §2
# Streptococcus pneumoniae = test: Antibacterial activity against methicillin-resistant Streptococcus pneumoniae ATCC 19615 after 18 to 24 hrs by two-fold serial dilution method; method in brief: as §2
# Enterococcus faecium [30] = test: Antibacterial activity against Enterococcus faecium 14-2 after 18 to 24 hrs by two-fold serial dilution method; method in brief: as §1
# Enterococcus faecium [31] = test: Antibacterial activity against Enterococcus faecium 14-5 after 18 to 24 hrs by two-fold serial dilution method; method in brief: as §1
# Enterococcus faecium [32] = test: Antibacterial activity against Enterococcus faecium 14-6 after 18 to 24 hrs by two-fold serial dilution method; method in brief: as §1
# Enterococcus faecalis [33] = test: Antibacterial activity against Enterococcus faecalis 14-1 after 18 to 24 hrs by two-fold serial dilution method; method in brief: as §1
# Enterococcus faecalis [34] = test: Antibacterial activity against Enterococcus faecalis 14-2 after 18 to 24 hrs by two-fold serial dilution method; method in brief: as §1
smiles,measurement,setting,value
CO/N=C1/CN(c2nc3c(cc2F)c(=O)c(C(=O)O)cn3-c2nc(N)c(F)cc2F)CC1CNC1CC1 (stereo not given),MIC90,[1],24.3 µg/mL
same,MIC,Escherichia coli [2],4 µg/mL
same,MIC,Escherichia coli [3],16 µg/mL
same,MIC,Escherichia coli [4],> 128 µg/mL
same,MIC,Escherichia coli [5],> 128 µg/mL
same,MIC,Escherichia coli [6],> 128 µg/mL
same,MIC,Klebsiella pneumoniae [7],64 µg/mL
same,MIC,Klebsiella pneumoniae [8],64 µg/mL
same,MIC,Klebsiella pneumoniae [9],64 µg/mL
same,MIC,Klebsiella pneumoniae [10],32 µg/mL
same,MIC,Klebsiella pneumoniae [11],32 µg/mL
same,MIC,Klebsiella pneumoniae [12],> 128 µg/mL
same,MIC,Klebsiella pneumoniae [13],> 128 µg/mL
same,MIC,Pseudomonas aeruginosa [14],16 µg/mL
same,MIC,Pseudomonas aeruginosa [15],32 µg/mL
same,MIC,Pseudomonas aeruginosa [16],128 µg/mL
same,MIC,Pseudomonas aeruginosa [17],128 µg/mL
same,MIC,Pseudomonas aeruginosa [18],64 µg/mL
same,MIC,Staphylococcus aureus [19],0.25 µg/mL
same,MIC,Staphylococcus aureus [20],16 µg/mL
same,MIC,Staphylococcus aureus [21],16 µg/mL
same,MIC,Staphylococcus aureus [22],16 µg/mL
same,MIC,Staphylococcus aureus [23],64 µg/mL
same,MIC,Staphylococcus aureus [24],16 µg/mL
same,MIC,[25],128 µg/mL
same,MIC,[26],64 µg/mL
same,MIC,[27],32 µg/mL
same,MIC,[28],64 µg/mL
same,MIC,[29],16 µg/mL
same,MIC,Streptococcus pneumoniae,32 µg/mL
same,MIC,Enterococcus faecium [30],32 µg/mL
same,MIC,Enterococcus faecium [31],16 µg/mL
same,MIC,Enterococcus faecium [32],32 µg/mL
same,MIC,Enterococcus faecalis [33],16 µg/mL
same,MIC,Enterococcus faecalis [34],4 µg/mL
CCO/N=C1/CN(c2nc3c(cc2F)c(=O)c(C(=O)O)cn3-c2nc(N)c(F)cc2F)CC1CNC1CC1 (stereo not given),MIC90,[1],22 µg/mL
same,MIC,Escherichia coli [2],4 µg/mL
same,MIC,Escherichia coli [3],32 µg/mL
same,MIC,Escherichia coli [4],> 128 µg/mL
same,MIC,Escherichia coli [5],> 128 µg/mL
same,MIC,Escherichia coli [6],> 128 µg/mL
same,MIC,Klebsiella pneumoniae [7],128 µg/mL
same,MIC,Klebsiella pneumoniae [8],128 µg/mL
same,MIC,Klebsiella pneumoniae [9],128 µg/mL
same,MIC,Klebsiella pneumoniae [10],64 µg/mL
same,MIC,Klebsiella pneumoniae [11],64 µg/mL
same,MIC,Klebsiella pneumoniae [12],128 µg/mL
same,MIC,Klebsiella pneumoniae [13],> 128 µg/mL
same,MIC,Pseudomonas aeruginosa [14],32 µg/mL
same,MIC,Pseudomonas aeruginosa [15],32 µg/mL
same,MIC,Pseudomonas aeruginosa [16],128 µg/mL
same,MIC,Pseudomonas aeruginosa [17],128 µg/mL
same,MIC,Pseudomonas aeruginosa [18],128 µg/mL
same,MIC,Staphylococcus aureus [19],0.125 µg/mL
same,MIC,Staphylococcus aureus [20],16 µg/mL
same,MIC,Staphylococcus aureus [21],32 µg/mL
same,MIC,Staphylococcus aureus [22],32 µg/mL
same,MIC,Staphylococcus aureus [23],64 µg/mL
same,MIC,Staphylococcus aureus [24],8 µg/mL
same,MIC,[25],> 128 µg/mL
same,MIC,[26],128 µg/mL
same,MIC,[27],32 µg/mL
same,MIC,[28],64 µg/mL
same,MIC,[29],64 µg/mL
same,MIC,Streptococcus pneumoniae,16 µg/mL
same,MIC,Enterococcus faecium [30],64 µg/mL
same,MIC,Enterococcus faecium [31],32 µg/mL
same,MIC,Enterococcus faecium [32],128 µg/mL
same,MIC,Enterococcus faecalis [33],128 µg/mL
same,MIC,Enterococcus faecalis [34],4 µg/mL
